From ChEMBL document CHEMBL5126625, “Discovery of AZD4831, a Mechanism-Based Irreversible Inhibitor of Myeloperoxidase, As a Potential Treatment for Heart Failure with Preserved Ejection Fraction” (J Med Chem, 2022)
Converted amounts (≈) assume the structure as drawn.

Experiments:
[1] = biological target: T1, Myeloperoxidase (Homo sapiens, UniProt P05164); experiment: Inhibition of MPO (unknown origin) measured after 15 mins in presence of H2O2 by chemiluminescence assay
T1 sequence (P05164 whole entry): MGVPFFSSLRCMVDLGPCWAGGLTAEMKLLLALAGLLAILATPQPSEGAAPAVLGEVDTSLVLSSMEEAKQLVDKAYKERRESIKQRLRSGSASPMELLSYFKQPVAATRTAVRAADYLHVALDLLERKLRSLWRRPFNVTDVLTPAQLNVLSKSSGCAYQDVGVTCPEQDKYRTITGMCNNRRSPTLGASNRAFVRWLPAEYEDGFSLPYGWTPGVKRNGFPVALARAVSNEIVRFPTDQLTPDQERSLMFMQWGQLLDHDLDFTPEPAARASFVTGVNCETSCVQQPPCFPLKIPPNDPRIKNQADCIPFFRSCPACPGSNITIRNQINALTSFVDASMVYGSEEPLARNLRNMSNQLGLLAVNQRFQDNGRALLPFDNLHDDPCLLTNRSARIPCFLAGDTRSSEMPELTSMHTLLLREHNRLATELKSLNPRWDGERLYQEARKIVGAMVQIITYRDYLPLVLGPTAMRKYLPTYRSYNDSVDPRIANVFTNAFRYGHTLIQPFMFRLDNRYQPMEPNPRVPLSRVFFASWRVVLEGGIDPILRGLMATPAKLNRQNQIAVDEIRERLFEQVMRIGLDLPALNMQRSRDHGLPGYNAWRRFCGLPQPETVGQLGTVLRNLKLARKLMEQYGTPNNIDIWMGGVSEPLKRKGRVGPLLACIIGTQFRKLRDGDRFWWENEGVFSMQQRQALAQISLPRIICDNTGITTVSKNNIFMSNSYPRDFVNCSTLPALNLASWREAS

[2] = biological target: T1, Myeloperoxidase; experiment: Inhibition of MPO in human HL-60 cells measured after 15 mins in presence of H2O2 by chemiluminescence assay; assay type: cell-based
[3] = biological target: T2, Thyroid peroxidase (Homo sapiens, UniProt P07202); experiment: Inhibition of human recombinant TPO (1 to 839 residues) expressed in baculovirus-infected insect cells measured after 15 mins in presence of H2O2 by chemiluminescence assay
T2 sequence (P07202 whole entry): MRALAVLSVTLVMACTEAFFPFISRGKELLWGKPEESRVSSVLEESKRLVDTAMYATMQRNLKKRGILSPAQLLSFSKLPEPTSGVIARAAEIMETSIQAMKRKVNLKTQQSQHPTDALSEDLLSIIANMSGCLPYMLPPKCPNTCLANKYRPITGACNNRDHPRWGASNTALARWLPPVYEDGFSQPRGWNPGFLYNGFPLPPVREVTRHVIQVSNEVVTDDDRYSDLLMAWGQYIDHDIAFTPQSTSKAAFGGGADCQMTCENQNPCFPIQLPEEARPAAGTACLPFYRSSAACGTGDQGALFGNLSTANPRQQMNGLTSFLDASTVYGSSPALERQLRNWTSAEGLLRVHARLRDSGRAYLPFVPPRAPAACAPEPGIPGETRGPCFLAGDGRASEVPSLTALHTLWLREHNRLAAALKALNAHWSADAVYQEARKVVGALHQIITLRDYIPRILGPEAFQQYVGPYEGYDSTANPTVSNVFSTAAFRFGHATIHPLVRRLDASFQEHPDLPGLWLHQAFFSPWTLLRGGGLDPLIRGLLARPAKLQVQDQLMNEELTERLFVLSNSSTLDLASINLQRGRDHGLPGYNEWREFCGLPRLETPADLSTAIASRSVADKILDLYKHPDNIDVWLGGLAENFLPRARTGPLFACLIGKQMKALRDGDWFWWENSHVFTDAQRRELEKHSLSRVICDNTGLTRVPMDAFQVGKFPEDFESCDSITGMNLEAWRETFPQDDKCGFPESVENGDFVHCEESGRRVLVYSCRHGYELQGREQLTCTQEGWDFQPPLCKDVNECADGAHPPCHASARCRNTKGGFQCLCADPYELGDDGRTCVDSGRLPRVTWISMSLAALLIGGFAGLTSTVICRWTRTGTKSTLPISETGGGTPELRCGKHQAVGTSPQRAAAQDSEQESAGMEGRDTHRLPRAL
How it was run: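 IC50 determined against purified enzyme in an in vitro chemiluminescent assay.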

[4] = Lipophilicity, log D of the compound; settings: octanol/water
[5] = Apparent permeability of the compound across apical to basolateral side in human Caco-2 cells at 10 uM by LC-MS/MS analysis
[6] = physchem; settings: phosphate buffer, pH 7.4
[7] = Oral bioavailability in Wistar Han rat measured up to 24 hrs by LC-MS/MS analysis; assay type: ADME, organism-based; settings: in vivo
[8] = Oral bioavailability in Beagle dog measured up to 24 hrs by LC-MS/MS analysis; assay type: ADME, organism-based, Canis lupus familiaris; settings: in vivo
[9] = biological target: Voltage-gated inwardly rectifying potassium channel KCNH2 (Homo sapiens, UniProt Q12809)
Voltage-gated inwardly rectifying potassium channel KCNH2, sequence (Q12809 whole entry): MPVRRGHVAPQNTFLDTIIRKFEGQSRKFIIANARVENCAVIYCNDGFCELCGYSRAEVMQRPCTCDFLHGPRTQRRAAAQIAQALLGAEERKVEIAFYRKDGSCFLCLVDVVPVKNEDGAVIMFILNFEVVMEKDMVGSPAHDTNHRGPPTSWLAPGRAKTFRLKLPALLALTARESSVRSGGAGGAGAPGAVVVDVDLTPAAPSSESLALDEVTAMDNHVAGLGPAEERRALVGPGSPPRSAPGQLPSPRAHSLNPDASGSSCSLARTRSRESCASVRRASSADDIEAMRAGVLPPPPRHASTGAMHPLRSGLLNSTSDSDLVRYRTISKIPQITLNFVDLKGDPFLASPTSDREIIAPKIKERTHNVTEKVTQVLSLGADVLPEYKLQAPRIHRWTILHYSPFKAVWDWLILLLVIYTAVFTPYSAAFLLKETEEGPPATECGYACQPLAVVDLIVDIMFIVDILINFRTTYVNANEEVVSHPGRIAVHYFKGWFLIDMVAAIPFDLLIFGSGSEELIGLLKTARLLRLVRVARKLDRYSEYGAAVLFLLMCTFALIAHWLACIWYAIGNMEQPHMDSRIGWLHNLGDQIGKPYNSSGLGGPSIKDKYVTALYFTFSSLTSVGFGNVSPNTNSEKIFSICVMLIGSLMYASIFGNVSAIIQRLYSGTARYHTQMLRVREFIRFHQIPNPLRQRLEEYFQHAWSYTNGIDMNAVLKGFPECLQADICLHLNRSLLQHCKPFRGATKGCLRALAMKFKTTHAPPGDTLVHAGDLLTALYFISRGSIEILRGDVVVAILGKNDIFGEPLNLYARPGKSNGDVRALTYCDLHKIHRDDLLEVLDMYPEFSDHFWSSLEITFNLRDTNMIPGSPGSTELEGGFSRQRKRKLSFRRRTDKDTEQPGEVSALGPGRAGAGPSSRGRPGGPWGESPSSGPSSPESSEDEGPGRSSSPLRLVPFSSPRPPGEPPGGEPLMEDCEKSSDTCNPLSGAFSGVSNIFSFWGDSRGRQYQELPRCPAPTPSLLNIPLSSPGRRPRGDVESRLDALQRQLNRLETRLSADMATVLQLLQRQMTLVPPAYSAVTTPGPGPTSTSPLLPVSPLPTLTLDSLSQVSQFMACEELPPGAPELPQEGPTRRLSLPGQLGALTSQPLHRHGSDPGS

[10] = biological target: Cytochrome P450 3A4 (Homo sapiens, UniProt P08684)
Cytochrome P450 3A4, sequence (P08684 whole entry): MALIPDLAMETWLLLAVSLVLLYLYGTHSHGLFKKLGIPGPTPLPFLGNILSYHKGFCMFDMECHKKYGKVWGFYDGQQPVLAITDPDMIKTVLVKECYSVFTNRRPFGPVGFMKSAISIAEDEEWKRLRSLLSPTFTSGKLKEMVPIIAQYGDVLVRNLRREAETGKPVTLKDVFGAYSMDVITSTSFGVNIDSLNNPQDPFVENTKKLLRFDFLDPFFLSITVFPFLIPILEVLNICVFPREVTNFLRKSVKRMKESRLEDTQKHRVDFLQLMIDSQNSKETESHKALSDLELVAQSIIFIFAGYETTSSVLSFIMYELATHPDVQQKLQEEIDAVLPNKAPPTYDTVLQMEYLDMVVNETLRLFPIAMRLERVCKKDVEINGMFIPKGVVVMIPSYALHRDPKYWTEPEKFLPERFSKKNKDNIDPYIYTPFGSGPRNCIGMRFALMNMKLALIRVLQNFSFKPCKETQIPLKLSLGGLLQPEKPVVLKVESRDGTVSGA

[11] = biological target: Cytochrome P450 2C9 (Homo sapiens, UniProt P11712); experiment: Inhibition of human recombinant CYP2C9 using coumarin as substrate preincubated with enzyme for 10 mins followed by NADPH addition and measured after 20 to 50 mins by fluorescence based method
Cytochrome P450 2C9, sequence (P11712 whole entry): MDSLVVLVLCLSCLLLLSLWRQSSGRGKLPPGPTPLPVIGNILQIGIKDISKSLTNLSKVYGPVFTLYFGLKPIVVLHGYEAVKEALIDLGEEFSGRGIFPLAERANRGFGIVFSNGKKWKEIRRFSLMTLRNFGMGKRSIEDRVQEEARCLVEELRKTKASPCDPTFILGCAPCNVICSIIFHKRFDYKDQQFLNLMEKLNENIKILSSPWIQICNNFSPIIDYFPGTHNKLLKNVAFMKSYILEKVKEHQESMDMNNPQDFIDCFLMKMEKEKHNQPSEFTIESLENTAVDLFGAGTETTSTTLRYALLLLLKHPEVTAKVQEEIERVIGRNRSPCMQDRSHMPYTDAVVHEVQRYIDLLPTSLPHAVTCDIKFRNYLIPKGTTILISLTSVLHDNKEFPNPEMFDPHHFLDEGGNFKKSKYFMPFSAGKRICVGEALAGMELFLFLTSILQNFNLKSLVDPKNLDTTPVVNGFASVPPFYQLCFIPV

[12] = biological target: Cytochrome P450 2D6 (Homo sapiens, UniProt P10635); experiment: Inhibition of CYP2D6 (unknown origin) using coumarin as substrate preincubated with enzyme for 10 mins followed by NADPH addition and measured after 20 to 50 mins by fluorescence based method
Cytochrome P450 2D6, sequence (P10635 whole entry): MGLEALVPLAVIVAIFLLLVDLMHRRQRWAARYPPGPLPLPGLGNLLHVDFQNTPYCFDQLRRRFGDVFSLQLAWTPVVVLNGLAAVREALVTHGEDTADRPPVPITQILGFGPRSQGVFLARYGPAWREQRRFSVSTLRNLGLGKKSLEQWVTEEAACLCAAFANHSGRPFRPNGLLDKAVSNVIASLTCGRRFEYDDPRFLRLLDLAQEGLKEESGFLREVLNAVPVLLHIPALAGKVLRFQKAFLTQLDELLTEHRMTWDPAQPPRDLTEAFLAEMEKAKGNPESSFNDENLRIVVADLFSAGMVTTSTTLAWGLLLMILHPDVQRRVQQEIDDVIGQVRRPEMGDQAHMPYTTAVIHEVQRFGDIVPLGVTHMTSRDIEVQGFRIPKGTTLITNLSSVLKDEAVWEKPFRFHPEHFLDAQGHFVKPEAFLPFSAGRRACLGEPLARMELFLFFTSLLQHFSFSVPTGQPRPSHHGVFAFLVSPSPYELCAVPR

[13] = biological target: T3, Cytochrome P450 1A2 (Homo sapiens, UniProt P05177); experiment: Inhibition of human recombinant CYP1A2 using coumarin as substrate preincubated with enzyme for 10 mins followed by NADPH addition and measured after 20 to 50 mins by fluorescence based method
T3 sequence (P05177 whole entry): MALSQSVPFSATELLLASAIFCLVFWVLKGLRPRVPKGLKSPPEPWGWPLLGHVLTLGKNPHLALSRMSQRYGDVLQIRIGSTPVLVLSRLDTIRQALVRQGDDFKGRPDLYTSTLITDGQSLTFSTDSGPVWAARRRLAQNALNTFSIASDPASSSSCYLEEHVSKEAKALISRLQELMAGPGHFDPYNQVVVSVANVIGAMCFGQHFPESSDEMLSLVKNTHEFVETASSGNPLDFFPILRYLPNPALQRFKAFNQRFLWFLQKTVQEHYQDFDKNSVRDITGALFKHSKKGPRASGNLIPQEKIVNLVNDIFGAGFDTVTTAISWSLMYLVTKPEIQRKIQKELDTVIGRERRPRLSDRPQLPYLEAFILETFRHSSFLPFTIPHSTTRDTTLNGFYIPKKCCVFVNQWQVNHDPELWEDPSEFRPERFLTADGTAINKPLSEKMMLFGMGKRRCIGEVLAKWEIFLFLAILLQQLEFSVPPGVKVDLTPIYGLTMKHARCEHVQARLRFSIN

[14] = biological target: Cytochrome P450 2C19 (Homo sapiens, UniProt P33261); experiment: Inhibition of human recombinant CYP2C19 using coumarin as substrate preincubated with enzyme for 10 mins followed by NADPH addition and measured after 20 to 50 mins by fluorescence based method
Cytochrome P450 2C19, sequence (P33261 whole entry): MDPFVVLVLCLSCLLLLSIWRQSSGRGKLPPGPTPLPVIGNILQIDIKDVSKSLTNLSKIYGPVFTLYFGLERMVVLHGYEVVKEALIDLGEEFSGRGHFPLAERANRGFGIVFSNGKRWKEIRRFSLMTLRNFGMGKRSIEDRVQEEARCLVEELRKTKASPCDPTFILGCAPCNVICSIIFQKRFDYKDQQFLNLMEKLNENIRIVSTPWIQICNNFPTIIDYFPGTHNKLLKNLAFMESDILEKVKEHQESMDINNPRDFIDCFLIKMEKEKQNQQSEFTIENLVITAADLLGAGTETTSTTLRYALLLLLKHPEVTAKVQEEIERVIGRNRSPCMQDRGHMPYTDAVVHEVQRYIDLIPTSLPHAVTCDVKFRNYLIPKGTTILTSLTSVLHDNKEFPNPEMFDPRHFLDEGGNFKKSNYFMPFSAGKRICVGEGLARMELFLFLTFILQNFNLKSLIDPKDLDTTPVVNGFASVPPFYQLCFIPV

[15] = Drug uptake in human liver microsomes assessed as covalent binding at 10 uM incubated for 60 mins by LC/MS analysis; assay type: ADME, Microsome; settings: 1 h
How it was run: (§1)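 Human liver microsomes incubated with the [14C]-labelled compound to measure covalent binding to microsomal protein.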

[16] = Drug uptake in human liver microsomes assessed as covalent binding at 10 uM incubated for 60 mins in presence of NADPH by LC/MS analysis; assay type: ADME, Microsome; settings: 1 h; how it was run: as §1
[17] = Drug uptake in heat-inactivated human liver microsomes assessed as covalent binding at 10 uM incubated for 60 mins by LC/MS analysis; assay type: ADME, Microsome; settings: 1 h; how it was run: as §1
[18] = Drug uptake in human liver microsomes assessed as covalent binding at 10 uM incubated for 60 mins in presence of formaldehyde by LC/MS analysis; assay type: ADME, Microsome; settings: 1 h
How it was run: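 Covalent binding of the [14C]-labelled compound in human liver microsome incubations with 5 mM formaldehyde added.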

[19] = Drug uptake in human hepatocytes assessed as covalent binding measured per mg protein; assay type: ADME, cell-based, Hepatocyte
How it was run: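 [14C]-labelled compound incubated with human hepatocytes; covalently bound radioactivity expressed as pmol per mg protein.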

[20] = Drug uptake in Lister Hooded rat liver assessed as nonextractable fraction at 4.55 umol/kg, po measured after 24 hrs by whole body autoradiography; assay type: ADME, organism-based; settings: in vivo, at 4.55 µmol/kg
How it was run: (§2)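 Rats were given a single oral dose of 10 MBq/kg of the [14C]-labelled compound. Whole-body autoradiography was done 24 h post-dose on sections before and after extraction, with the nonextractable liver fraction taken from the extracted sections. Whole-body drug-related material was also measured at 7 days.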

[21] = Drug uptake in Lister Hooded rat pigmented skin at 4.55 umol/kg, po measured after 24 hrs by whole body autoradiography; assay type: ADME, organism-based, Skin of body; settings: in vivo, dose 4.55 µmol/kg; how it was run: as §2
[22] = Drug uptake in Lister Hooded rat eyes at 4.55 umol/kg, po measured after 24 hrs by whole body autoradiography; assay type: ADME, organism-based, Eye; settings: in vivo, dose 4.55 µmol/kg; how it was run: as §2
[23] = Drug uptake in Lister Hooded rat at 4.55 umol/kg, po measured after 7 days by whole body autoradiography; assay type: ADME, organism-based; settings: in vivo, 168 h, at 4.55 µmol/kg, time 7 day; how it was run: as §2
[24] = biological target: T1, Myeloperoxidase; experiment: Displacement of benzhydroxamic acid from native state MPO (unknown origin) by 1D NMR reporter assay

Structure (SMILES) | IC50 [1] | IC50 [2] | IC50 [3] | logD [4] | Papp A→B at 10 µM [5] | solubility thermodynamic at 18 h [6] | further results
CNCc1c(Cl)cccc1Cn1c(=S)[nH]c(=O)c2[nH]ccc21 | 39.3 nM | 9400 nM | 4200 nM | 1.3 | 19 ×10⁻⁶ cm/s | 150 µM (≈ 50.2 µg/mL) | –
CNCc1cc(Cl)ccc1Cn1c(=S)[nH]c(=O)c2[nH]ccc21 | 15.9 nM | 6600 nM | 2100 nM | 1.3 | 17 ×10⁻⁶ cm/s | 160 µM (≈ 53.6 µg/mL) | bioavailability [7]: 60%; bioavailability [8]: 72%; IC50 [9]: 10000 nM; IC50 [10]: > 30000 nM
COc1ccc(Cl)cc1-c1cc(=O)[nH]c(=S)n1CC(N)=O [PF-06282999] | – | – | 990 nM | – | – | – | –
CC(C)NCc1ccccc1Cn1c(=S)[nH]c(=O)c2[nH]ccc21 | 30.9 nM | 13000 nM | 8100 nM | 0.9 | 12 ×10⁻⁶ cm/s | 140 µM (≈ 46 µg/mL) | –
CN[C@H](C)c1cc(Cl)ccc1Cn1c(=S)[nH]c(=O)c2[nH]ccc21 (racemic) | 12.7 nM | 4600 nM | 1100 nM | 1.5 | 19 ×10⁻⁶ cm/s | 190 µM (≈ 66.3 µg/mL) | –
NCc1cc(Cl)ccc1Cn1c(=S)[nH]c(=O)c2[nH]ccc21 | – | – | 1300 nM | 1.2 | 6 ×10⁻⁶ cm/s | 42 µM (≈ 13.5 µg/mL) | IC50 [11]: > 30000 nM; IC50 [12]: > 30000 nM; IC50 [13]: > 30000 nM; IC50 [14]: > 30000 nM; bioavailability [7]: 68%; bioavailability [8]: 45%; IC50 [9]: > 40000 nM; IC50 [10]: 19000 nM
NCc1cc(Cl)ccc1Cn1c2cc[nH]c2c(=O)[nH][14c]1=S | – | – | – | – | – | – | Drug uptake [15]: Active; Drug uptake [16]: Active; Drug uptake [17]: Active; Drug uptake [18]: Active; Drug uptake [19]: 95 pmol
O=c1[nH]c(=S)n(Cc2ccc(F)cc2)c2nc[nH]c12 | – | – | 590 nM | – | – | – | –
C[C@@H](N)c1cc(Cl)ccc1Cn1c2cc[nH]c2c(=O)[nH][14c]1=S | – | – | – | – | – | – | Drug uptake [20]: < 0.2%; Drug uptake [21]: Active; Drug uptake [22]: Active; Drug uptake [23]: 0.1%
C[C@@H](N)c1cc(Cl)ccc1Cn1c(=S)[nH]c(=O)c2[nH]cnc21 | – | – | 770 nM | – | – | – | –
O=c1[nH]c(=S)n(C[C@H]2CCCO2)c2nc[nH]c12 | 279 nM | 29000 nM | 2400 nM | – | – | – | Kd [24]: 63100 nM
NC(c1ccccc1)c1ccccc1Cn1c(=S)[nH]c(=O)c2[nH]ccc21 (stereo not drawn) | – | – | 1390 nM | 1.7 | 18 ×10⁻⁶ cm/s | 8.3 µM (≈ 3.01 µg/mL) | –
O=c1[nH]c(=S)n(Cc2ccccc2CN2CCC2)c2cc[nH]c12 | 15.1 nM | 6600 nM | 1500 nM | 1 | 19 ×10⁻⁶ cm/s | 930 µM (≈ 304 µg/mL) | –
CNCc1ccc(Cl)cc1Cn1c(=S)[nH]c(=O)c2[nH]ccc21 | 27.1 nM | 6100 nM | 1900 nM | 1.1 | 9.6 ×10⁻⁶ cm/s | 210 µM (≈ 70.3 µg/mL) | –
CC(=O)NCc1cc(Cl)ccc1Cn1c(=S)[nH]c(=O)c2[nH]ccc21 | 140 nM | 16000 nM | 1400 nM | 2 | 11 ×10⁻⁶ cm/s | 3.3 µM (≈ 1.2 µg/mL) | –
CC(C)NCc1ccccc1Cn1c(=S)[nH]c(=O)c2[nH]cnc21 | 38.6 nM | 80000 nM | 4200 nM | 0.3 | 0.89 ×10⁻⁶ cm/s | 18 µM (≈ 5.93 µg/mL) | –
C[C@H](N)c1cc(Cl)ccc1Cn1c(=S)[nH]c(=O)c2[nH]ccc21 | – | – | 1100 nM | 1.4 | 10 ×10⁻⁶ cm/s | 850 µM (≈ 285 µg/mL) | –
